ChEMBL document CHEMBL5608193, “Discovery of bivalent small molecule degraders of cyclin-dependent kinase 7 (CDK7)” (Eur J Med Chem, 2024)
Activity calls are given as the source filed them. No cut-off for these calls is given here.

Key:
[1] = molecular target: T1, Protein cereblon/Cyclin-dependent kinase 7 (Homo sapiens) (UniProt P50613+Q96SW2); assay: PROTAC activity at CDK7/CRBN in human Jurkat cells assessed as degradation of CDK7 at 1 uM measured after 16 hrs incubation by immunoblot analysis; assay type: cell-based
Method in brief: (§1)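 Jurkat cells exposed to CRBN-recruiting bivalent compounds at 0.1 or 1 μM for 16 h. Lysed in RIPA with protease/phosphatase inhibitors, BCA-normalized, run on 4–20% SDS-PAGE and blotted to nitrocellulose. Probed with anti-CDK7 (1:1000) and β-actin (1:5000) overnight at 4 °C, IRDye secondaries, near-infrared imaging.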

[2] = molecular target: T1, Protein cereblon/Cyclin-dependent kinase 7 (Homo sapiens); assay: PROTAC activity at CDK7/CRBN in human Jurkat cells assessed as degradation of CDK7 at 0.1 uM measured after 16 hrs incubation by immunoblot analysis; assay type: cell-based; method in brief: as §1
CDK7/Cyclin H/MNAT1 [3] = molecular target: T2, CDK7/Cyclin H/MNAT1 (Homo sapiens, UniProt P50613); assay: Inhibition of CDK7/CycH/MNAT1 (unknown origin) assessed as change in TR-FRET ratio using Cdk7/9tide as substrate and ATP by in vitro Adapta Eu kinase assay; assay type: protein-complex assay
Method in brief: (§2)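 Adapta Eu kinase assay run at ThermoFisher on CDK7/Cyclin H/MNAT1 with ATP at Km.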

[4] = molecular target: T3, von Hippel-Lindau disease tumor suppressor/Cyclin-dependent kinase 7 (Homo sapiens) (UniProt P50613+P40337); assay: PROTAC activity at CDK7/VHL in human Jurkat cells assessed as degradation of CDK7 at 0.1 uM measured after 16 hrs incubation by immunoblot analysis relative to control; assay type: cell-based
Method in brief: (§3)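 Jurkat cells given VHL-recruiting compounds at 0.1 or 1 μM for 16 h. RIPA lysis, BCA normalization, 4–20% SDS-PAGE, nitrocellulose transfer. CDK7 (1:1000) and β-actin probed overnight at 4 °C, IRDye secondaries, Odyssey detection. Quantified against control, mean ± SEM from three independent biological replicates.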

[5] = molecular target: T3, von Hippel-Lindau disease tumor suppressor/Cyclin-dependent kinase 7 (Homo sapiens); assay: PROTAC activity at CDK7/VHL in human Jurkat cells assessed as degradation of CDK7 at 1 uM measured after 16 hrs incubation by immunoblot analysis relative to control; assay type: cell-based; method in brief: as §3
CDK7/Cyclin H/MNAT1 [6] = molecular target: T2, CDK7/Cyclin H/MNAT1; assay: Inhibition of recombinant GST-tagged CDK7/CycH/MAT1 (unknown origin) extracted from baculo-virus infected Sf9 insect cells assessed as inhibition constant using ATP containing 32P measured after 15 mins by Beckman liquid scintillation counter analysis; assay type: cell-free
Jurkat = assay: Antiproliferative activity against human Jurkat cells assessed as cell viability measured after 72 hrs by CellTiter-Glo assay; assay type: functional, cell-based
Method in brief: (§4)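 Cells grown in RPMI 1640 with 10% heat-inactivated FBS and penicillin/streptomycin at 37 °C, 5% CO2, mycoplasma-negative. Seeded at 10^4/ml. Compounds dispensed digitally from 10 mM or 1 mM DMSO stocks, DMSO equalized, triplicate wells. After 72 h, CellTiter-Glo added for 10–15 min at room temperature and luminescence read.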

OVCAR-3 = assay: Antiproliferative activity against human OVCAR-3 cells assessed as cell viability measured after 72 hrs by CellTiter-Glo assay; assay type: functional, cell-based; settings: OVCAR-3, 72 h; method in brief: as §4
SU-DHL-5 = assay: Antiproliferative activity against human SU-DHL-5 cells assessed as cell viability measured after 72 hrs by CellTiter-Glo assay; assay type: functional, cell-based; settings: SU-DHL-5, 72 h; method in brief: as §4
MOLT-4 = assay: Antiproliferative activity against human MOLT-4 cells assessed as cell viability measured after 72 hrs by CellTiter-Glo assay; assay type: functional, cell-based; settings: MOLT-4, 72 h; method in brief: as §4
A549 = assay: Antiproliferative activity against human A549 cells assessed as cell viability measured after 72 hrs by CellTiter-Glo assay; assay type: functional, cell-based; settings: A549, 72 h; method in brief: as §4
CDK7/Cyclin H/MNAT1 [7] = molecular target: T2, CDK7/Cyclin H/MNAT1; assay: Inhibition of CDK7/CycH/MAT1 (unknown origin); parameters: species or system Sf9; method in brief: as §2

T3 sequence (P40337 whole entry, looked up): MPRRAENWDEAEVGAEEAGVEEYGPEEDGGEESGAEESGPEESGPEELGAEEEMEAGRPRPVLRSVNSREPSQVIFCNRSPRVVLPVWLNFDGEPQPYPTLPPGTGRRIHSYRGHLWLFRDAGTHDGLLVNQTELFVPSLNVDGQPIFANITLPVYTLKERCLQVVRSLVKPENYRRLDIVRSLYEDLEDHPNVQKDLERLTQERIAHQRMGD
T3 sequence (P50613 whole entry, looked up): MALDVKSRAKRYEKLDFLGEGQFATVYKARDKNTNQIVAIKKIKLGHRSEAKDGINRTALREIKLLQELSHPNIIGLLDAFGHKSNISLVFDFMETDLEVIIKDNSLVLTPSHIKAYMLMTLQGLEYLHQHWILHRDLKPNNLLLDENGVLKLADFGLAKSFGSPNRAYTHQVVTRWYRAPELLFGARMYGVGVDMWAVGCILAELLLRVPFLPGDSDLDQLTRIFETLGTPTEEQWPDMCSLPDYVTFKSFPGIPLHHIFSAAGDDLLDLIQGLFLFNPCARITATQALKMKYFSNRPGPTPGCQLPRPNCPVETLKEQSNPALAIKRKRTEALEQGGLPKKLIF
T2 sequence (P51946 whole entry): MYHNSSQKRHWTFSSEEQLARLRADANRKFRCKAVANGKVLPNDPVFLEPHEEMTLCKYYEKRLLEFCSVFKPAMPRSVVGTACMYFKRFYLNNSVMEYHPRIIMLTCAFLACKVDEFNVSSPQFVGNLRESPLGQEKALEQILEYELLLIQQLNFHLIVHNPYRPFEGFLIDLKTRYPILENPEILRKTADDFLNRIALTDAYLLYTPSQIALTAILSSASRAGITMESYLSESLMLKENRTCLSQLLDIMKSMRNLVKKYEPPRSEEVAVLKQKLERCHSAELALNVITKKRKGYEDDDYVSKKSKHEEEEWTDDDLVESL
T2 sequence (P50613 whole entry): as the sequence (P50613 whole entry, looked up) above
T2 sequence (P51948 whole entry, further chain): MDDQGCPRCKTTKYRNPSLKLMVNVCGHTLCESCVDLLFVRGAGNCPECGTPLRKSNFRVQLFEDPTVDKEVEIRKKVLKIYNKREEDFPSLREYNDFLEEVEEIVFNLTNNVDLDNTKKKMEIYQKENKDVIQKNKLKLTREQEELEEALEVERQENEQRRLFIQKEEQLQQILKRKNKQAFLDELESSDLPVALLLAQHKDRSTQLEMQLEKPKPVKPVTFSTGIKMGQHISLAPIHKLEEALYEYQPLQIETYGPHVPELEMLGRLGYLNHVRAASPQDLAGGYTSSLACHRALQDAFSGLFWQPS
T1 sequence (P50613 whole entry, looked up): as the sequence (P50613 whole entry, looked up) above
T1 sequence (Q96SW2 whole entry, looked up): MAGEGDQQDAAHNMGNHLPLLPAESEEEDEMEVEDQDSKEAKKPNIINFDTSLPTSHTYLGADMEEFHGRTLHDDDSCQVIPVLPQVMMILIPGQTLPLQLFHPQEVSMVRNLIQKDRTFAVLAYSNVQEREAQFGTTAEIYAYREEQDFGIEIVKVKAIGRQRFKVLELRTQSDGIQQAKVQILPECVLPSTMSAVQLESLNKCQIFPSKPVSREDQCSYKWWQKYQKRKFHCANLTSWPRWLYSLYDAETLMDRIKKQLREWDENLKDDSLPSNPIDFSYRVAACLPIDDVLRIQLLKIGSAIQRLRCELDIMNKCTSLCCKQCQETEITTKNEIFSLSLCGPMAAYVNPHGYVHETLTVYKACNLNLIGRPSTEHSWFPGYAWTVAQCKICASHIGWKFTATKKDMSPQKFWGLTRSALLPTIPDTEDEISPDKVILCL

SMILES	Activity [1]	Activity [2]	IC50 (CDK7/Cyclin H/MNAT1 [3])	Activity [4]	Activity [5]	further results
CN(C)C[C@@H](NC(=O)N1Cc2c(NC(=O)c3ccc(C(=O)NCCCCCCCCOc4cccc5c4C(=O)N(C4CCC(=O)NC4=O)C5=O)cc3)n[nH]c2C1(C)C)c1ccccc1 (some centres not stated)	inactive	inactive	34.4 nM	–	–	–
CN(C)C[C@@H](NC(=O)N1Cc2c(NC(=O)c3ccc(C(=O)NCCCCCCNc4cccc5c4C(=O)N(C4CCC(=O)NC4=O)C5=O)cc3)n[nH]c2C1(C)C)c1ccccc1 (some centres not stated)	inactive	inactive	9.4 nM	–	–	–
Cc1ncsc1-c1ccc(CNC(=O)C2[C@@H](O)CCN2C(=O)C(NC(=O)C2(F)CC2)C(C)(C)C)c(OCCOCCOCCNC(=O)c2ccc(C(=O)Nc3n[nH]c4c3CN(C(=O)N[C@H](CN(C)C)c3ccccc3)C4(C)C)cc2)c1 (some centres not stated)	–	–	13.4 nM	Active	Active	–
Cc1ncsc1-c1ccc([C@H](C)NC(=O)[C@@H]2C[C@@H](O)CN2C(=O)[C@@H](NC(=O)CCCNC(=O)c2ccc(C(=O)Nc3n[nH]c4c3CN(C(=O)N[C@H](CN(C)C)c3ccccc3)C4(C)C)cc2)C(C)(C)C)cc1	–	–	5.6 nM	Active	Active	–
C=CC(=O)Nc1ccc(C(=O)Nc2n[nH]c3c2CN(C(=O)N[C@@H](CN(C)C)c2ccccc2)C3(C)C)cc1	–	–	–	–	–	Ki (CDK7/Cyclin H/MNAT1 [6]): 2.2 nM
CN(C)C[C@@H](NC(=O)N1Cc2c(NC(=O)c3ccc(C(=O)NCCNc4cccc5c4C(=O)N(C4CCC(=O)NC4=O)C5=O)cc3)n[nH]c2C1(C)C)c1ccccc1 (some centres not stated)	inactive	inactive	6.7 nM	–	–	–
Cc1ncsc1-c1ccc([C@H](C)NC(=O)[C@@H]2C[C@@H](O)CN2C(=O)[C@@H](NC(=O)CCCCCc2ccc(C(=O)Nc3n[nH]c4c3CN(C(=O)N[C@H](CN(C)C)c3ccccc3)C4(C)C)cc2)C(C)(C)C)cc1	–	–	–	Active	Active	–
Cc1ncsc1-c1ccc([C@H](C)NC(=O)[C@@H]2C[C@@H](O)CN2C(=O)[C@@H](NC(=O)CCNC(=O)c2ccc(C(=O)Nc3n[nH]c4c3CN(C(=O)N[C@H](CN(C)C)c3ccccc3)C4(C)C)cc2)C(C)(C)C)cc1	–	–	8.7 nM	Active	Active	–
Cc1ncsc1-c1ccc([C@H](C)NC(=O)[C@@H]2C[C@@H](O)CN2C(=O)[C@@H](NC(=O)CCCCOc2ccc(C(=O)Nc3n[nH]c4c3CN(C(=O)N[C@H](CN(C)C)c3ccccc3)C4(C)C)cc2)C(C)(C)C)cc1	–	–	12.6 nM	Active	Active	–
CN(C)C[C@@H](NC(=O)N1Cc2c(NC(=O)c3ccc(C(=O)NCCCCCOc4cccc5c4C(=O)N(C4CCC(=O)NC4=O)C5=O)cc3)n[nH]c2C1(C)C)c1ccccc1 (some centres not stated)	inactive	inactive	9.2 nM	–	–	–
CN(C)C[C@@H](NC(=O)N1Cc2c(NC(=O)c3ccc(C(=O)NCCOCCOCCNc4cccc5c4C(=O)N(C4CCC(=O)NC4=O)C5=O)cc3)n[nH]c2C1(C)C)c1ccccc1 (some centres not stated)	inactive	inactive	6.4 nM	–	–	–
Cc1ncsc1-c1ccc([C@H](C)NC(=O)[C@@H]2C[C@@H](O)CN2C(=O)[C@@H](NC(=O)CCOCCOCCNC(=O)c2ccc(C(=O)Nc3n[nH]c4c3CN(C(=O)N[C@H](CN(C)C)c3ccccc3)C4)cc2)C(C)(C)C)cc1	–	–	7.6 nM	Active	Active	–
CN(C)C[C@@H](NC(=O)N1Cc2c(NC(=O)c3ccc(C(=O)NCCCCC#Cc4cccc5c4C(=O)N(C4CCC(=O)NC4=O)C5=O)cc3)n[nH]c2C1(C)C)c1ccccc1 (some centres not stated)	inactive	inactive	13.3 nM	–	–	–
Cc1ncsc1-c1ccc([C@H](C)NC(=O)[C@@H]2C[C@@H](O)CN2C(=O)[C@@H](NC(=O)CCOCCNC(=O)c2ccc(C(=O)Nc3n[nH]c4c3CN(C(=O)N[C@H](CN(C)C)c3ccccc3)C4(C)C)cc2)C(C)(C)C)cc1	–	–	11.1 nM	Active	Active	–
CCC(=O)Nc1ccc(C(=O)Nc2n[nH]c3c2CN(C(=O)N[C@@H](CN(C)C)c2ccccc2)C3(C)C)cc1	–	–	–	–	–	IC50 (Jurkat): 1190 nM; IC50 (OVCAR-3): 896 nM; IC50 (SU-DHL-5): 176 nM; IC50 (MOLT-4): 598 nM; IC50 (A549): 1630 nM; IC50 (CDK7/Cyclin H/MNAT1 [7]): 6.8 nM
CC(=O)N[C@H](C(=O)N1C[C@H](O)C[C@H]1C(=O)N[C@@H](C)c1ccc(-c2scnc2C(=O)NCCCCCNC(=O)c2ccc(C(=O)Nc3n[nH]c4c3CN(C(=O)N[C@H](CN(C)C)c3ccccc3)C4(C)C)cc2)cc1)C(C)(C)C	–	–	8.6 nM	Active	Active	–
CN(C)C[C@@H](NC(=O)N1Cc2c(NC(=O)c3ccc(C(=O)NCCOCCNc4cccc5c4C(=O)N(C4CCC(=O)NC4=O)C5=O)cc3)n[nH]c2C1(C)C)c1ccccc1 (some centres not stated)	inactive	inactive	11.3 nM	–	–	–
Cc1ncsc1-c1ccc([C@H](C)NC(=O)[C@@H]2C[C@@H](O)CN2C(=O)[C@@H](NC(=O)CCCCCNC(=O)c2ccc(C(=O)Nc3n[nH]c4c3CN(C(=O)N[C@H](CN(C)C)c3ccccc3)C4(C)C)cc2)C(C)(C)C)cc1	–	–	8.1 nM	Active	Active	–
CN(C)C[C@@H](NC(=O)N1Cc2c(NC(=O)c3ccc(C(=O)NCCOCCOCCOCCNc4cccc5c4C(=O)N(C4CCC(=O)NC4=O)C5=O)cc3)n[nH]c2C1(C)C)c1ccccc1 (some centres not stated)	inactive	inactive	17.7 nM	–	–	–
